Source: ChEMBL document CHEMBL1144911, “Synthesis and biological evaluation of 5-substituted derivatives of the potent antiherpes agent (north)-methanocarbathymine” (J Med Chem, 2003)
Values belong to the molecule of their own block, whether it stands above or below them.

Experiments:
[1] = Inhibitory activity against HSV-1-TK transfected osteosarcoma cells; assay type: functional
In short: (§1)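 Osteosarcoma lines (143B-TK⁻ with 0.1 mg/mL 5-BrdU selection; MG-63-hTK1; 143B-TK⁺-HSV1-WT with HAT) grown in MEM/10% FCS. Seeded at 2 × 10³ (143B lines) or 1.5 × 10³ (MG-63) cells/well, exposed to five concentrations over 0.5–500 μM for 4.5 days at 37 °C/5% CO₂. XTT added for 9 h, A450 (ref 750 nm) read against untreated wells. Three independent series in triplicate.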

Human alphaherpesvirus 3 [2] = assay: Antiviral activity against 07/1 strain of thymidine kinase negative (TK-) Varicella-Zoster Virus (VZV); assay type: functional, organism-based
Human alphaherpesvirus 3 [3] = assay: Cytotoxic concentration that causes growth inhibition of VZV infected Osteosarcoma cells; assay type: functional
Homo sapiens [4] = organism: Homo sapiens; assay: Cytotoxic concentration that produces 50% growth inhibition of human skin fibroblast in CPE assay; assay type: functional
HFF [5] = assay: Cytotoxic concentration for 50% inhibition of cell growth of HSV-2 infected HFF cells determined by CPE assay; assay type: functional; settings: Homo sapiens
[6] = Catalytic rate constant was determined; assay type: ADME
Human alphaherpesvirus 1 [7] = assay: Inhibitory concentration required to reduce HSV-1 induced cytopathogenic effect (CPE) by 50 % in HFF cells; assay type: functional, organism-based, herpes simplex virus; settings: Human alphaherpesvirus 1, HFF
[8] = Cytotoxic concentration against HSV-1 TK- transfected osteosarcoma cells; assay type: functional; settings: Human alphaherpesvirus 1; in short: as §1
Human alphaherpesvirus 3 [9] = assay: Effective concentration against TK+ Varicella-Zoster Virus (VZV)YS strain; assay type: functional, organism-based
Homo sapiens [10] = organism: Homo sapiens; assay: (§2) Inhibitory concentration required to reduce HSV-1 induced cytopathogenic effect (CPE) in human skin fibroblast; assay type: functional, organism-based
Human alphaherpesvirus 2 = assay: Inhibitory concentration required to reduce HSV-2 induced cytopathogenic effect (CPE) by 50 % in HFF cells; assay type: functional, organism-based; settings: Human alphaherpesvirus 2, HFF
[11] = Minimum cytotoxic concentration that causes microscopically detectable alterations of cell morphology; assay type: functional
[12] = Cytotoxic concentration against HSV-1 TK-transfected osteosarcoma cells; assay type: functional; settings: Human alphaherpesvirus 1; in short: as §1
[13] = test system: Thymidine kinase (Herpes simplex virus type 1); assay: Catalytic turnover constant against HSV-1 thymidine kinase
HFF [14] = assay: Cytotoxic concentration for 50% inhibition of cell growth of HSV-1 infected HFF cells determined by CPE assay; assay type: functional; settings: Homo sapiens
Human alphaherpesvirus 3 [15] = assay: Effective concentration against TK- Varicella-Zoster Virus (VZV) 07/1 strain; assay type: functional, organism-based
Homo sapiens [16] = organism: Homo sapiens; assay: Inhibitory concentration required to reduce HSV-2 induced cytopathogenic effect in human skin fibroblast; assay type: functional, organism-based
[17] = Cytotoxic concentration that produces 50% inhibition of cell growth.; assay type: functional
Human alphaherpesvirus 3 [18] = assay: Antiviral activity against OKA strain of thymidine kinase positive(TK+) Varicella-Zoster Virus (VZV); assay type: functional, organism-based
Human alphaherpesvirus 3 [19] = assay: Minimum cytotoxic concentration that causes alterations of VZV infected Osteosarcoma cell morphology; assay type: functional
Human alphaherpesvirus 3 [20] = assay: Effective concentration against TK+ Varicella-Zoster Virus (VZV) OKA strain; assay type: functional, organism-based
Human alphaherpesvirus 3 [21] = assay: Effective concentration against TK- Varicella-Zoster Virus (VZV) YS/R strain; assay type: functional, organism-based
[22] = Inhibition constant against HSV-1 TK; assay type: functional, herpes simplex virus
[23] = Cytotoxic concentration against non transfected osteosarcoma cells non transfected (MG-63-hTK1); assay type: functional; in short: as §1
Human alphaherpesvirus 3 [24] = assay: Antiviral activity against YS strain of thymidine kinase positive(TK+) Varicella-Zoster Virus (VZV); assay type: functional, organism-based
Human alphaherpesvirus 3 [25] = assay: Antiviral activity against YS/R strain of thymidine kinase negative(TK-) Varicella-Zoster Virus (VZV); assay type: functional, organism-based
HFF [26] = assay: Inhibitory concentration for HSV-2 plaque reduction (VPR) by 50% in HFF cells; assay type: functional, cell-based; settings: Homo sapiens
HFF [27] = assay: Inhibitory concentration for HSV-1 plaque reduction (VPR) by 50% in HFF cells; assay type: functional, cell-based; settings: Homo sapiens
HFF [28] = assay: Cytotoxic concentration for 50% inhibition of cell growth of HSV-2 infected HFF cells determined by VPR assay; assay type: functional; settings: Homo sapiens
In short: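 Run in virus-infected HFF cells within the plaque reduction assay set-up. […] The value was converted from μg/mL to μM.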

Homo sapiens [29] = organism: Homo sapiens; assay: Cytotoxic concentration that produces 50% growth inhibition of human skin fibroblast in VPR assay; assay type: functional
Homo sapiens [30] = organism: Homo sapiens; assay: Inhibitory concentration required to reduce HSV-2 induced virus plaque reduction (VPR) in human skin fibroblast; assay type: functional, organism-based
HFF [31] = assay: Cytotoxic concentration for 50% inhibition of cell growth of HSV-1 infected HFF cells determined by VPR assay; assay type: functional; settings: Homo sapiens
Homo sapiens [32] = organism: Homo sapiens; assay: Cytotoxic concentration that produces 50% growth inhibition of human skin fibroblast infected with HSV-1; assay type: functional
Homo sapiens [33] = organism: Homo sapiens; assay: Inhibitory concentration required to reduce HSV-1 induced virus plaque reduction (VPR) in human skin fibroblast; assay type: functional, organism-based
Human alphaherpesvirus 3 [34] = assay: Effective concentration of compound against Varicella-Zoster Virus (VZV); Range is 0.06-0.12 uM; assay type: functional, organism-based
HFF [35] = assay: Concentration for HSV-1 plaque reduction (VPR) by 50% in HFF cells; assay type: functional, cell-based; settings: Homo sapiens
HFF [36] = assay: Concentration for HSV-2 plaque reduction (VPR) by 50% in HFF cells; assay type: functional, cell-based; settings: Homo sapiens
Human alphaherpesvirus 1 [37] = assay: as §2; assay type: functional, organism-based, herpes simplex virus

- EC50 (Human alphaherpesvirus 3 [2]): > 5000 nM
- k cat [6]: 0.14 s⁻¹
- EC50 (Human alphaherpesvirus 1 [7]): > 275000 nM
- EC50 (Human alphaherpesvirus 3 [9]): 120 nM
- EC50 (Human alphaherpesvirus 2): 9060 nM
- k cat [13]: 0.14 s⁻¹
- EC50 (Human alphaherpesvirus 3 [15]): > 5000 nM
- EC50 (Human alphaherpesvirus 3 [18]): 160 nM
- EC50 (Human alphaherpesvirus 3 [20]): 160 nM
- EC50 (Human alphaherpesvirus 3 [21]): 3000 nM
- Ki [22]: 85800 nM
- EC50 (Human alphaherpesvirus 3 [24]): 120 nM
- EC50 (Human alphaherpesvirus 3 [25]): 3000 nM
Structure (SMILES): O=c1[nH]c(=O)n([C@H]2C[C@H](O)[C@]3(CO)C[C@H]23)cc1I
- CC50 [1]: 25000 nM
- CC50 (Human alphaherpesvirus 3 [3]): > 200000 nM
- CC50 (Homo sapiens [4]): > 275000 nM
- CC50 (HFF [5]): > 275000 nM
- CC50 [8]: > 500000 nM
- EC50 (Homo sapiens [10]): > 275000 nM
- MCC [11]: > 5 µM
- CC50 [12]: 25000 nM
- CC50 (HFF [14]): > 275000 nM
- EC50 (Homo sapiens [16]): 9060 nM
- CC50 [17]: > 200000 nM
- MCC (Human alphaherpesvirus 3 [19]): > 5 µM
- CC50 [23]: 300000 nM

- EC50 (Human alphaherpesvirus 1 [7]): 120 nM
- EC50 (Human alphaherpesvirus 2): 350 nM
- Ki [22]: 16100 nM
Structure (SMILES): Cc1cn([C@H]2C[C@H](O)[C@]3(CO)C[C@H]23)c(=O)[nH]c1=O [(NORTH)-METHANOCARBATHYMIDINE]
- EC50 (HFF [26]): 470 nM
- EC50 (HFF [27]): 40 nM
- CC50 (HFF [5]): > 396000 nM
- CC50 (HFF [28]): > 79000 nM
- EC50 (Homo sapiens [10]): 120 nM
- CC50 (HFF [14]): > 396000 nM
- EC50 (Homo sapiens [16]): 350 nM
- CC50 (Homo sapiens [29]): > 79000 nM
- EC50 (Homo sapiens [30]): 470 nM
- CC50 (HFF [31]): > 79000 nM
- CC50 (Homo sapiens [32]): > 396000 nM
- EC50 (Homo sapiens [33]): 40 nM

- EC50 (Human alphaherpesvirus 3 [34]): 120 nM
Structure (SMILES): O=c1[nH]c(=O)n([C@H]2C[C@@H](CO)[C@H](O)C2)cc1/C=C/Br

- EC50 (Human alphaherpesvirus 1 [7]): 2220 nM
- EC50 (Human alphaherpesvirus 2): 10200 nM
Structure (SMILES): Nc1nc2c(ncn2COCCO)c(=O)[nH]1 [ACYCLOVIR]
- EC50 (HFF [35]): 1100 nM
- EC50 (HFF [36]): 1680 nM
- EC50 (Homo sapiens [16]): 10200 nM
- EC50 (Homo sapiens [30]): 1680 nM
- EC50 (Human alphaherpesvirus 1 [37]): 2220 nM
- EC50 (Homo sapiens [33]): 1100 nM
